Test results from ChEMBL document CHEMBL1152785, “Synthesis and biological evaluation of a series of novel inhibitor of Nek2/Hec1 analogues” (J Med Chem, 2009).
Calls of active or inactive are those of the source. No cut-off for these calls is given here.

Columns and labels:
[1] = tested on: MDA-MB-231; assay: Cytotoxicity against human MDA-MB-231 cells after 4 days XTT assay; format: functional, cell-based; settings: MDA-MB-231, 96 h
Outline: (§1)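 XTT assay with four-day drug treatment. Cells were plated one day before dosing and drug was added on day 2. XTT was read on day 5 after drug addition by absorbance at 595 nm. Absorbance was converted to percent survival against mock-treated cells to give dose-dependent cytotoxicity. Triplicate sets. HeLa, MDA-MB231 and MDA-MB468 were maintained in DMEM with 10% FBS.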

[2] = tested on: MDA-MB-468; assay: Cytotoxicity against human MDA-MB-468 cells after 4 days by XTT assay; format: functional, cell-based; settings: MDA-MB-468, 96 h; outline: as §1
[3] = tested on: HeLa; assay: Cytotoxicity against human HeLa cells after 4 days by XTT assay; format: functional, cell-based; settings: 96 h; outline: as §1
[4] = tested on: K562; assay: Cytotoxicity against human K562 cells after 4 days by XTT assay; format: functional, cell-based; settings: K562, 96 h
[5] = tested on: HeLa; assay: Anticancer activity against human HeLa cells assessed as reduction of Nek2 level at 25 uM by Western blot assay; format: functional, cell-based
[6] = tested on: HeLa; assay: Anticancer activity against human HeLa cells assessed as reduction of Nek2 level at 25 uM after 8 to 11 hrs by Western blot assay; format: functional, cell-based
[7] = biological target: T1, Kinetochore protein NDC80 homolog (Homo sapiens) (UniProt O14777); assay: Inhibition of Hec1/Nek2 complex in human Hela cells assessed as mitotic abnormality with multipolar spindle configuration at 25 uM after 24 hrs by immuno-fluorescent staining; format: cell-based
T1 sequence (whole entry): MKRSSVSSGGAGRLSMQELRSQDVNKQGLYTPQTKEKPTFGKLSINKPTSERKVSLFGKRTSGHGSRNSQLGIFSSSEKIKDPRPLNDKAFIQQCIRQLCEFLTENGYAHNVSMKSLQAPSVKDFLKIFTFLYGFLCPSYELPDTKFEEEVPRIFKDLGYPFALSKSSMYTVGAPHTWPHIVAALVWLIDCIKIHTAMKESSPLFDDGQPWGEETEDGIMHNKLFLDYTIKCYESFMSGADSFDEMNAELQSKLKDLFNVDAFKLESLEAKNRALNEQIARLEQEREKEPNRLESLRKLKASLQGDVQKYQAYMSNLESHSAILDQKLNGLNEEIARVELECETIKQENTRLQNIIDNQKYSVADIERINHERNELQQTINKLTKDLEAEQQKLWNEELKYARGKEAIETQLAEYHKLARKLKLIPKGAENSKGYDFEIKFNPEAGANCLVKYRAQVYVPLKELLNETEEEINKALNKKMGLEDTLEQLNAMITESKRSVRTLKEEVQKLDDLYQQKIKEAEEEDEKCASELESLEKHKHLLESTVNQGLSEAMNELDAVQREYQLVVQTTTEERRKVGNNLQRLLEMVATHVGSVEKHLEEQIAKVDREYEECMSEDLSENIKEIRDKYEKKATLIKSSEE

Cc1ccc(-c2csc(NC(=O)c3ccccc3)n2)c(C)c1 showed an IC50 [1] of 8.6 µM, an IC50 [2] of 10.5 µM and an IC50 [3] of 8.8 µM. For the same compound, the IC50 [4] was 11.7 µM, the Activity [5] was “Active” and the Activity [6] was “Active”. The Activity [7] was “Active”.
